# Source: PMC6366850 (Chembiochem : a European journal of chemical biology, 2018)
# Read-outs that look alike come from different tables or passages of the source.
# Experiments:
# [1] = target: T1, Bovine Pancreatic Chymotrypsin (Bos taurus, UniProt P00766); settings: read-out: reported IC50 against bovine chymotrypsin; cited from earlier work
# [2] = target: T2, Human Neutrophil Elastase (Homo sapiens, UniProt P08246); experiment: Human neutrophil elastase inhibition assay; assay type: biochemical; settings: for fold less potent than 1, HNE: ratio of IC50 values
# T2 sequence (P08246 30-267): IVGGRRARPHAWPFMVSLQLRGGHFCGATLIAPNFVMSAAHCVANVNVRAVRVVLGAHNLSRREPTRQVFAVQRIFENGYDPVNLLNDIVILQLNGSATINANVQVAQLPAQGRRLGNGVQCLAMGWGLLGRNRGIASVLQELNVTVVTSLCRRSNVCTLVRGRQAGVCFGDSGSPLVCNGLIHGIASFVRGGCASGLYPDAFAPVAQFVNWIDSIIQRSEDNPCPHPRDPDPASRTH
# [3] = target: Porcine Pancreatic Elastase (Sus scrofa, UniProt P00772); experiment: Porcine pancreatic elastase inhibition assay; assay type: biochemical
# [4] = target: T3, Human neutrophil elastase (HNE) (Homo sapiens, UniProt P08246); experiment: In vitro cleavage of CD40-IgG chimera; assay type: biochemical; settings: qualitative gel assessment; for complete inhibition of CD40ch cleavage up to (concentration): tested 0.001–100 μM, 2 h pre-incubation with HNE
# T3 sequence (P08246 30-267): T2 sequence (P08246 30-267)
# In short: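 Human neutrophil elastase (100 μg/mL stock in 0.1 M Tris-NaCl, pH 7.5) was pre-incubated 2 h at 4 °C with test compound (0.001–100 μM) or DMSO. CD40-IgG chimera (human CD40 residues 21–193 fused to human IgG1 fragment) was then added at an elastase:CD40 molar ratio of 1:10 and incubated 1.5 h at 37 °C. Reactions were stopped by freezing and fragments run on reducing SDS-PAGE (2% mercaptoethanol). Gels were silver-stained and bands judged qualitatively; controls were elastase only and CD40 only.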
# [5] = system: CD40 cleavage by HNE in MDA-MB-231 cells; experiment: Cleavage of CD40 by HNE in MDA-MB-231 cells, Western blot; assay type: cell-based, human; settings: 100 nM HNE, 24 h
# In short: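 MDA-MB-231 cells seeded at 150,000/well; after 24 h, medium was replaced with medium containing 100 nM recombinant human neutrophil elastase plus test compound in DMSO or solvent. Lysates were taken after 24 h incubation and protein measured by BCA. 17 μg protein was run on SDS-PAGE, blotted to PVDF and probed with anti-CD40 antibody detecting the N-terminal fragment, with chemiluminescent detection.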
# MDA-MB-231 cells [6] = experiment: Transwell migration assay; assay type: cell-based, human; settings: 48 h; for effect on migration of MDA-MB-231 cells: 100 nM HNE
# In short: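 Transwell inserts with 8 μm pore PET membranes. 5000 MDA-MB-231 cells in DMEM/10% FBS were seeded in the insert with test compound in DMSO or solvent, with or without 100 nM recombinant HNE; the lower chamber held complete medium with the same additions. Plates were incubated 48 h at 37 °C, 5% CO₂, and non-migrated cells were swabbed off. Migrated cells were crystal violet-stained and counted microscopically, in triplicate. Comparisons to solvent control used a two-tailed unpaired t test.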
# [7] = target: T1, Bovine Pancreatic Chymotrypsin; experiment: Chymotrypsin inhibition assay; assay type: biochemical
# In short: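 Bovine pancreatic α-chymotrypsin in 50 mM Tris-HCl, 100 mM NaCl, 1 mM CaCl₂, pH 7.8. Test compound in DMSO (top 100 μM final, half-log dilutions) was pre-incubated with enzyme for 30 min at room temperature. Substrate was N-succinyl-Gly-Gly-Phe-p-nitroanilide (1.5 mM solution). A405 was read every 30 s for 30 min, with a PMSF positive control. Percent activity came from initial slopes relative to solvent control.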
# MDA-MB-231 cells [8] = experiment: Cell viability assay; assay type: cell-based, human; settings: 48 h, MTT
# In short: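 MDA-MB-231 cells seeded at 12,000 cells/well and grown 24 h, then exposed to test compound, HNE or DMSO solvent control. After 48 h, viability was read by MTT per the kit instructions.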
# [9] = system: ICAM-1 gene expression in MDA-MB-231 cells; experiment: ICAM-1 gene expression by RT-qPCR; assay type: cell-based, human; settings: 12 h
# In short: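 MDA-MB-231 cells seeded at 500,000/well, grown 24 h, then serum-starved 24 h in DMEM. Medium was replaced with serum-free DMEM containing test compound or solvent, with 100 nM HNE where applied, for 12 h. RNA was isolated, reverse-transcribed with oligo(dT), and ICAM-1 transcripts were quantified by TaqMan qPCR.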
# [10] = system: sICAM-1 (ICAM-1 shedding) in MDA-MB-231 cells; experiment: sICAM-1 levels by ICAM-1 AlphaLisa; assay type: cell-based, human; settings: 12 h; for reduction in the levels of sICAM-1: co-treatment with 100 nM HNE
# In short: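 MDA-MB-231 cells were grown overnight, starved 24 h, then placed in serum-free DMEM containing test compound or solvent, with 100 nM HNE where applied. After 12 h, culture medium was collected and soluble ICAM-1 quantified by AlphaLisa.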
# MDA-MB-231 cells [11] = experiment: HNE-induced morphological changes; assay type: cell-based, human
# [12] = target: purified 20S human proteasome (Homo sapiens, UniProt P28074); experiment: Proteasome activity assay; assay type: biochemical; settings: 50 μM, compared to positive control epoxomicin
# In short: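 Purified human 20S proteasome (0.1 μg/well final) was pre-incubated 10 min at room temperature with test compound (50 μM final). Suc-LLVY-AMC substrate (75 μM final) was then added to measure chymotrypsin-like activity, using a commercial kit per the manufacturer's protocol.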
# [13] = read-out: IC50 Human Neutrophil Elastase, mean ± SD, n=3, 15 min pre-incubation
# Chain of Porcine Pancreatic Elastase (P00772 27-266): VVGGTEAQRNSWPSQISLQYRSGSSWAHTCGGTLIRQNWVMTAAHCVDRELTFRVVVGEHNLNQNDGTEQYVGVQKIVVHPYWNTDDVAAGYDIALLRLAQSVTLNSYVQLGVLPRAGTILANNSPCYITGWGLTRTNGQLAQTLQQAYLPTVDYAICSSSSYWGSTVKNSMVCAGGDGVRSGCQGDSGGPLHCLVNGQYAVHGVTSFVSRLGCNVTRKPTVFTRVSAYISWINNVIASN
structure (smiles),measurement,setting,value
CC(=O)N1CCC[C@H]1C(=O)N[C@H](C(=O)N[C@@H]1C(=O)N[C@@H](CC(C)C)C(=O)N[C@H]2CC[C@@H](O)N(C2=O)[C@@H](Cc2ccccc2)C(=O)N(C)[C@@H](Cc2ccc(O)cc2)C(=O)N[C@@H](C(C)C)C(=O)O[C@@H]1C)[C@@H](C)O [kempopeptin A],IC50,[1],300 nM
"CCCC(=O)N[C@@H](C)C(=O)N[C@H](C(=O)N[C@@H]1C(=O)N[C@@H](CC(C)C)C(=O)N[C@H]2CC[C@@H](O)N(C2=O)[C@@H](Cc2ccccc2)C(=O)N(C)[C@@H](Cc2ccc(O)cc2)C(=O)N[C@@H](C(C)C)C(=O)O[C@@H]1C)[C@H](C)O [Loggerpeptin A (1), loggerpeptin A]",IC50,[2]; [13],290 ± 40 nM
"C/C=C(\NC(=O)[C@H](C)NC(=O)CCC)C(=O)N[C@@H]1C(=O)N[C@@H](CC(C)C)C(=O)N[C@H]2CC[C@@H](O)N(C2=O)[C@@H](Cc2ccccc2)C(=O)N(C)[C@@H](Cc2ccc(O)cc2)C(=O)N[C@@H](C(C)C)C(=O)O[C@@H]1C [Loggerpeptin C (3), loggerpeptin C]","fold less potent than 1 and 2, porcine pancreatic elastase",[3]; ratio of IC50 values,2 fold
same,"fold less potent than 1, HNE",[2],2 fold
same,IC50,[2]; [13],620 ± 380 nM
same,complete inhibition of CD40ch cleavage up to (concentration),[4],10 µM
same,inhibition of HNE processing of CD40 in cells,[5]; 10 μM,lacked significant activity
same,inhibition of HNE processing of CD40 in cells,[5]; 50 μM,marginal activity
same,effect on migration of MDA-MB-231 cells,MDA-MB-231 cells [6]; different concentrations,no effect on migration
"CC(C)(C)C(=O)Oc1ccc(S(=O)(=O)Nc2ccccc2C(=O)NCC(=O)O)cc1 [Sivelestat, reference compound]",IC50,[3],3550 ± 140 nM
"C/C=C1\NC(=O)[C@@H](NC(=O)[C@@H](NC(=O)[C@H](C)NC(=O)CCC)[C@@H](C)O)[C@@H](C)OC(=O)[C@H](C(C)C)NC(=O)[C@H](Cc2ccc(O)cc2)N(C)C(=O)[C@H](Cc2ccccc2)N2C(=O)[C@H](CC[C@H]2O)NC1=O [Molassamide (4), molassamide]",IC50,[7],240 ± 10 nM
same,IC50,[3],50 ± 10 nM
same,IC50,[2],110 ± 10 nM
same,fold more potent than 3 in inhibiting CD40ch cleavage,[4],10 fold
same,complete inhibition of CD40ch cleavage up to (concentration),[4],1 µM
same,inhibition of HNE processing of CD40 in cells,[5]; 50 μM,virtually complete inhibition
same,effect on viability of MDA-MB-231 cells,MDA-MB-231 cells [8],no reduction in cell viability
same,elastase-induced ICAM-1 expression levels,[9]; 100 nM HNE,dose-dependent decrease
same,ICAM-1 expression levels in the absence of HNE,[9]; without HNE,no significant change
same,reduction in the levels of sICAM-1,[10]; 10 μM,35%
same,reduction in the levels of sICAM-1,[10]; 50 μM,65%
same,effect on the levels of sICAM-1 in the absence of HNE,[10]; without HNE,no effects
same,HNE-induced cell rounding prevented up to (concentration),"MDA-MB-231 cells [11]; co-treatment with 100 nM HNE, 3 h",10 µM
same,morphological changes upon treatment with compound only,"MDA-MB-231 cells [11]; without HNE, up to 50 μM",no morphological changes
same,effect on migration of MDA-MB-231 cells,MDA-MB-231 cells [6]; 10 μM,inhibited the migration
same,effect on migration of MDA-MB-231 cells in the absence of HNE,MDA-MB-231 cells [6]; without HNE,did not exhibit any migration inhibitory activity
same,inhibition of chymotrypsin-like activity of proteasomes,[12],did not inhibit
"CCCC(=O)N[C@@H](C)C(=O)N[C@@H](C(=O)N[C@@H]1C(=O)N[C@@H](CC(C)C)C(=O)N[C@H]2CC[C@@H](O)N(C2=O)[C@@H](Cc2ccccc2)C(=O)N(C)[C@@H](Cc2ccc(O)cc2)C(=O)N[C@@H](C(C)C)C(=O)O[C@H]1C)[C@@H](C)OC(=O)[C@H](C)NC(=O)CCC [Loggerpeptin B (2), loggerpeptin B]","fold less potent than 1, HNE",[2],3 fold
same,IC50,[2]; [13],890 ± 90 nM
